These results are taken from ChEMBL document CHEMBL2169786, “5-Arylidenethioxothiazolidinones as inhibitors of tyrosyl-DNA phosphodiesterase I” (J Med Chem, 2012).

Assay [1] deals with T1, Tyrosyl-DNA phosphodiesterase 1 (Homo sapiens, UniProt Q9NUW8). The experiment in a line: Inhibition of human recombinant Tdp1 assessed as conversion of 14-mer 5'-32P-labeled 3'-phosphotyrosyl DNA substrate N14Y to 14-mer 5'-32P-labeled 3'-phosphate DNA product N14P after 15 mins by PAGE analysis.
The target in assay [2] is T1, Tyrosyl-DNA phosphodiesterase 1. The experiment in a line: Inhibition of human recombinant Tdp1 expressed in Tdp1 knockout chicken DT40 cells using 5'-32P-labeled 5'-GATCTAAAAGACTT-pY-3' as substrate after 15 mins by PAGE analysis.
Assay [3] deals with N14Y tyrosyl-oligonucleotide (DNA, no organism). The experiment in a line: Binding affinity to biotin- GATCTAAAAGACTT-Tyr immobilized CM5 sensor chip by surface plasmon resonance analysis.
Assay [4] concerns the target T1, Tyrosyl-DNA phosphodiesterase 1. The experiment in a line: Binding affinity to human recombinant Tdp1 in amine coupled to CM5 sensor chip by surface plasmon resonance analysis. The method, boiled down:
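SPR: Tdp1 amine-coupled to CM5 chip (~6000 RU), active site protected during coupling by prebinding 2 μM 3′-phosphate 14-mer oligo to 1 μM Tdp1 in 10 mM sodium acetate pH 4.5, 20 min. Compound series 0.39–50 μM in Tris/KCl/EDTA/DTT/BSA running buffer with 5% DMSO, pH 7.5, injected at 30 μL/min, 25 °C. Buffer-cycle referencing; DMSO calibration.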

Assay [5] deals with T2, Tyrosyl-DNA phosphodiesterase 2 (Homo sapiens, UniProt O95551).
T2 sequence (O95551 whole entry): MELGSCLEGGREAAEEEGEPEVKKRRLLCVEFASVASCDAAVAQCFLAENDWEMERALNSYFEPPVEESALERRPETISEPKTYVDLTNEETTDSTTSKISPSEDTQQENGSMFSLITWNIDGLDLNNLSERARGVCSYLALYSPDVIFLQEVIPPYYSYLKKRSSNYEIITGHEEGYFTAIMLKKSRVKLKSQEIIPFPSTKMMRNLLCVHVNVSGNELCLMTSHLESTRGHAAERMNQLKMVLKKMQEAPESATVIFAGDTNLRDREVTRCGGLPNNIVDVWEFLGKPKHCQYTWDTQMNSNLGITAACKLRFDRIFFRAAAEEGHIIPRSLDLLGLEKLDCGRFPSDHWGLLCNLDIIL
The experiment in a line: Inhibition of recombinant Tdp2.

Assay [6] deals with T1, Tyrosyl-DNA phosphodiesterase 1. The experiment in a line: Ratio of IC50 for human recombinant Tdp1 in presence of bovine serum albumin to IC50 for human recombinant Tdp1 in absence of bovine serum albumin.
Assay [7] has the same target. The experiment in a line: Inhibition of human recombinant Tdp1 assessed as conversion of 14-mer 5'-32P-labeled 3'-phosphotyrosyl DNA substrate N14Y to 14-mer 5'-32P-labeled 3'-phosphate DNA product N14P after 15 mins by PAGE analysis in presence of bovine serum albumin.
The species entered for assay [8] is Homo sapiens. The experiment in a line: Selectivity ratio of IC50 for recombinant Tdp2 to IC50 for human recombinant Tdp1.

Each structure is given as a SMILES string. pIC50: −log10 of the molar value. Calls of active or inactive are those of the source. The rule behind the calls is not given here. A value given as a limit tells only on which side of the number the result lay.

T1 sequence (Q9NUW8 whole entry): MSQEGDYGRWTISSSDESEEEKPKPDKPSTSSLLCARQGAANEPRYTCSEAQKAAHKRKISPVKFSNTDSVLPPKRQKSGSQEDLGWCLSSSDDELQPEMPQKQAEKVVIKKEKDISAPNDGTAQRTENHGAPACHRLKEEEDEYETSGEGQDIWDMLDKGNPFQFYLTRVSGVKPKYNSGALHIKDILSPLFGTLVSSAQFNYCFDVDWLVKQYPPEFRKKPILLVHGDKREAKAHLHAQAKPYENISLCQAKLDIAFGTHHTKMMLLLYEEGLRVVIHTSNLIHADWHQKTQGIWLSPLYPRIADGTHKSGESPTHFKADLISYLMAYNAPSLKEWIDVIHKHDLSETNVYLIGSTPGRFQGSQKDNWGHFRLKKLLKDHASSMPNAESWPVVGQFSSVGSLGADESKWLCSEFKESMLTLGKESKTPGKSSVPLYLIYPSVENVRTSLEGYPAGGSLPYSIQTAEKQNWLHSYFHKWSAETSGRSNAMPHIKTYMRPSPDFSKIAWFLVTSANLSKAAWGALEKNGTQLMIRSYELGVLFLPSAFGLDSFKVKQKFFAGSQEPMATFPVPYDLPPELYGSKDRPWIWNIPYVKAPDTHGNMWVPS

The pIC50 is −log10 of the IC50, conventionally taken in molar units. For `O=C1NC(=S)/C(=C/c2csc3ccccc23)S1`, the negative-log IC50 (pIC50) in assay [1] is 4.47.
For the compound `N#C/C(=C\c1ccc(F)cc1)C(N)=S`, in assay [1], the pIC50 is < 3.48.
Regarding `O=C1NC(=S)/C(=C/c2ccc(O)c(O)c2)S1`, the pIC50 in assay [2] was 4.39; in assay [1], 5.59.
On to `O=C(O)c1ccc(/C=C2\NC(=S)N(c3ccccc3)C2=O)cc1`, for which the pIC50 in assay [1] is < 3.48.
In the case of `CCOP(=O)(OCC)c1ccc(/C=C2\SC(=O)NC2=S)cc1`, the negative-log IC50 (pIC50) in assay [1] was 4.54.
Take `COC(=O)c1ccc(/C=C2\SC(=O)NC2=S)cc1`: the pIC50 is 4.42 in assay [2] and 5.17 in assay [1].
In the case of `O=C1NC(=S)/C(=C/c2cccc(C(=O)O)c2)S1`, the pIC50 in assay [1] was 4.82.
The same measure, in the same setting: with `O=C1NC(=S)/C(=C/c2cccnc2)S1` the figure was 4.36; with `Cn1cc(/C=C2\SC(=O)NC2=S)c2ccccc21`, 4.40; with `O=C1NC(=S)/C(=C/c2ccc(O)cc2)S1`, 4.41.
On the same count and under the same terms, with `COc1cc(/C=C2\SC(=O)NC2=S)cc(OC)c1O` the figure was 4.32.
The same measure, in the same setting: with `O=C1NC(=S)/C(=C/c2ccncc2)S1` the figure was 4.12.
`O=C1NC(=S)N(Cc2ccccc2)/C1=C\c1ccc(O)c(O)c1`: in assay [1], the pIC50 is 4.89.
As for `COC(=O)c1cccc(/C=C2\SC(=O)NC2=S)c1`, the negative-log IC50 (pIC50) in assay [1] is 4.29.
Consider `O=C1NC(=S)/C(=C/c2cc(O)ccc2O)S1`, for which the results for the pIC50 in assay [2] and in assay [1] were 4.12 and 5.15, respectively.
As for `O=C1NC(=S)/C(=C/c2ccccc2C(=O)O)S1` [listing 1 of 2 here], the pIC50 in assay [2] is 3.86; in assay [1] it was 4.82.
In the case of `N#C/C(=C\c1ccc(Br)cc1)C(N)=S`, the pIC50 in assay [1] was < 3.48.
On the same count and under the same terms, with `COc1cc(/C=C2\SC(=O)NC2=S)ccc1O` the figure was 4.96; with `O=C1NC(=O)/C(=C/c2ccc3[nH]ccc3c2)S1`, < 3.95.
On to `O=C1NC(=S)/C(=C/c2ccccc2C(=O)O)S1` [listing 2 of 2 here], for which the values for the pIC50 in assay [2] and in assay [1] were 3.55 and 5.07, respectively.
For the compound `N#Cc1ccc(/C=C2\SC(=O)NC2=S)cc1`, the pIC50 in assay [1] is 4.55.
Turning to `O=C1NC(=S)/C(=C/c2ccc(O)cc2O)S1`, the pIC50 was 4.12 in assay [2] and 5.39 in assay [1].
Turning to `N#C/C(=C\c1ccc(O)c(O)c1)C(=S)NCc1ccccc1`, the pIC50 in assay [1] is 4.74.
On the same count and under the same terms, with `O=C1/C(=C/c2ccc(O)c(O)c2)NC(=S)N1c1ccccc1` the figure was 4.13.
As to `O=C1NC(=S)/C(=C/c2ccc(O)c(O)c2O)S1`, in assay [3], the result was inactive. In addition, the pIC50 in assay [2] was 4.46; in assay [5] it was 4.77; in assay [1] it was 6.06; in assay [7] it was 5.55. The Activity result in assay [4] was “Dose-dependent effect”. Also, the Ratio IC50 in assay [6] stood at 3; in assay [8] it was 20.
Consider `N#C/C(=C\c1ccc(O)c(O)c1)C(N)=O`, for which the pIC50 in assay [1] is < 3.48.
As for `O=C1NC(=O)/C(=C/c2ccc(F)cc2)S1`, the pIC50 in assay [1] was < 3.48.
For `O=C1NC(=S)/C(=C/c2ccc(-c3nnn[nH]3)cc2)S1`, the pIC50 in assay [1] was 4.49.
Still for that read-out and setting: with `N#C/C(=C\c1ccc(O)c(O)c1)C(=O)O` the figure was < 3.48; with `N#C/C(=C\c1ccc([N+](=O)[O-])cc1)C(N)=S`, < 3.48.
`O=C1NC(=S)/C(=C/c2ccc(C(=O)O)cc2)S1` [listing 1 of 2 here]: the results for the pIC50 in assay [2] and in assay [1] were 4.96 and 4.80, respectively.
As to `O=C1NC(=S)/C(=C/c2ccc(F)cc2)S1`, the pIC50 in assay [1] is 4.57.
Same read-out and setting: with `O=C1NC(=S)/C(=C/c2ccccc2-c2nnn[nH]2)S1` the figure was 3.95.
Still for that read-out and setting: with `N#C/C(=C\c1ccc2ccccc2c1)C(N)=S` the figure was < 3.48.
Take `O=C1NC(=S)/C(=C/c2ccc(C(=O)O)cc2)S1` [listing 2 of 2 here]: the negative-log IC50 (pIC50) in assay [2] was 5.16; in assay [1] it was 5.11.
Take `O=C1NC(=S)/C(=C/c2ccc3[nH]ccc3c2)S1`: the pIC50 in assay [1] was 4.92.
As to `O=C1NC(=S)/C(=C/c2ccccc2S(=O)(=O)O)S1`, the pIC50 in assay [1] was 4.70.
Still for that read-out and setting: with `O=C1NC(=S)/C(=C/c2ccc(Br)cc2)S1` the figure was 4.52; with `N#C/C(=C\c1ccc(C(=O)O)cc1)C(N)=S`, 4.92.
The same measure, in the same setting: with `N#CC(C#N)=Cc1cc(O)c(O)c(O)c1` [TYRPHOSTIN 25] the figure was < 3.48; with `O=C1NC(=S)/C(=C/c2ccc(-c3ccccc3)s2)S1`, 4.34; with `CC(=O)Nc1ccc(/C=C(\C#N)C(N)=S)cc1`, < 3.48.
Turning to `O=C1NC(=S)/C(=C/c2cccc(O)c2O)S1`, the pIC50 in assay [2] is 3.66; in assay [1] it was 5.24.
For the compound `O=C1NC(=S)/C(=C/c2ccccc2O)S1`, the pIC50 in assay [1] was 4.47.
On the same count and under the same terms, with `N#C/C(=C\c1ccc(O)c(O)c1)C(=O)NCc1ccccc1` the figure was < 3.48.
Same read-out and setting: with `O=C1/C(=C/c2ccc(F)cc2)NC(=S)N1c1ccccc1` the figure was < 3.48.
As to `O=C1NC(=S)/C(=C/c2ccc(P(=O)(O)O)cc2)S1`, the negative-log IC50 (pIC50) in assay [2] is 4.16; in assay [1] it was 5.66.
`O=C1NC(=S)N(Cc2ccccc2)/C1=C\c1ccc(C(=O)O)cc1`: in assay [1], the pIC50 was < 3.48.
Still for that read-out and setting: with `N#C/C(=C\c1ccc2[nH]ccc2c1)C(N)=S` the figure was < 3.48; with `O=C1NC(=S)/C(=C/c2ccc([N+](=O)[O-])cc2)S1`, 4.72.
The same measure, in the same setting: with `O=C1NC(=O)/C(=C/c2ccc(C(=O)O)cc2)S1` the figure was < 3.95; with `O=C1NC(=S)/C(=C/c2cccc(O)c2)S1`, 4.59.
